As a reminder, the IC50 is the concentration that inhibits the measured activity by half.

One data set relates to HeLa. Kind of data set: Cytotoxicity against human HeLa cells at 20 uM by modified MTT assay. The data set is classed as functional, cell-based. For orientation: Tetrazolium dyes change colour on reduction, which living cells bring about.
The subject of a further data set is RAW264.7. Kind of data set: Antiinflammatory activity in mouse RAW264.7 cells assessed as inhibition of LPS-induced nitric oxide production after 24 hrs by Griess reagent assay. The data set is classed as functional, cell-based. To be noted: RAW264.7, 24 h. In a few lines: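 RAW264.7 murine macrophages grown in DMEM with 10% heat-inactivated FBS at 37 °C, 5% CO2. After 24 h, medium renewed; compounds added at 0, 1, 5, 10 or 20 µg/mL with LPS 1 µg/mL, then 24 h incubation. Supernatant nitrite measured with Griess reagent, absorbance 540 nm. Results given as percent of untreated control. Mean ± SD of three experiments, each in triplicate.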
In general terms: Griess reagent forms a coloured azo dye with nitrite.

The subject of a further data set is KB. The experiment in a line: Cytotoxicity against human KB cells at 20 uM by modified MTT assay. The data set is classed as functional, cell-based.
The next data set concerns Daoy. The experiment in a line: Cytotoxicity against human DaOY cells at 20 uM by modified MTT assay. The data set is classed as functional, cell-based.
In a further data set the test system is WiDr. The experiment in a line: Cytotoxicity against human WiDr cells at 20 uM by modified MTT assay. The data set is classed as functional, cell-based.
A short description of data set [1]: Cytotoxicity against mouse RAW264.7 cells assessed as cell viability by modified MTT assay. The data set is classed as cell-based. Further details: concentration or dose not given beside the values. To be noted: read-out: Activity. In a few lines:
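RAW264.7 cells after the same LPS (1 µg/mL) and compound (0-20 µg/mL) 24 h exposure used for NO measurement. MTT (5 mg/mL stock in PBS, 10 µL per 100 µL culture) added for 4 h at 37 °C. Formazan dissolved in DMSO and read at 550 nm. Untreated cells taken as 100% viability.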

In data set [2] the test system is Radical scavenging activity. The experiment in a line: Antioxidant activity assessed as DPPH radical scavenging activity after 30 mins by ELISA. The data set is classed as functional. In a few lines:
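Sample (200-3.125 µg/mL) or quercetin (25-3.125 µg/mL), 120 µL, mixed with 30 µL of 0.75 mM DPPH in methanol. Shaken in the dark at room temperature for 30 min, then absorbance read at 517 nm. Methanol in place of sample served as negative control. ED50 is the concentration giving 50% reduction of DPPH radicals.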

The source made the active and inactive calls. No cut-off for these calls is given here. Some results are limits rather than exact numbers.

Consider `C[C@@H]1O[C@@H](O[C@H]2C(Oc3c(-c4ccc(O)cc4)oc4cc(O)cc(O)c4c3=O)O[C@@H](C)[C@H](O)[C@H]2O)[C@H](O)[C@H](O)[C@H]1O` (stereo partly specified), for which the outcome with HeLa, with KB, in the data set on Daoy and in the data set on WiDr was inactive. The half-maximal inhibitory concentration (IC50) in the data set with RAW264.7 was found to be 40.1 µM. Besides, the viability in data set [1] was > 80%.
On to `C=C(CO)[C@H]1C[C@@H]2[C@@H](CC[C@H]3C(C)(C)[C@@H](O[C@@H]4O[C@H](CO)[C@@H](O)[C@H](O)[C@H]4O[C@@H]4O[C@@H](C)[C@H](O)[C@@H](O)[C@H]4O)CC[C@]23C)[C@H]1O` [NORALPINDENOSIDE A], for which the result in the data set on HeLa, in the data set with KB, with Daoy and with WiDr was inactive. Moreover, the half-inhibitory concentration (IC50) in the data set on RAW264.7 stood at 31.8 µM. Further, the ED50 in data set [2] was > 200 µg/mL. The viability in data set [1] was > 80%.
Regarding `CC(=O)OC[C@H]1O[C@@H](O[C@H]2CC[C@]3(C)[C@H]4C[C@H](C5=CCOC5=O)OC(O)[C@@H]4CC[C@H]3C2(C)C)[C@H](O[C@@H]2O[C@@H](C)[C@H](O)[C@@H](O)[C@H]2O)[C@@H](O)[C@@H]1O` (stereo partly specified) [ALPINDENOSIDE D], the result in the data set with HeLa, in the data set with KB, with Daoy and in the data set on WiDr was inactive. Moreover, the IC50 in the data set on RAW264.7 was 30 µM. Further, the ED50 in data set [2] is > 200 µg/mL. In data set [1], the viability is > 80%.
Take `C[C@@H]1O[C@@H](O[C@H]2[C@H](Oc3c(-c4ccc(O)c(O)c4)oc4cc(O)cc(O)c4c3=O)O[C@@H](C)[C@H](O)[C@H]2O)[C@H](O)[C@H](O)[C@H]1O`: the outcome in the data set on HeLa, in the data set with KB, with Daoy and with WiDr was inactive. In the data set on RAW264.7, the IC50 amounted to 32.9 µM. The ED50 in data set [2] was found to be 16.6 µM. Besides, the viability in data set [1] is > 80%.
As for `CC1(C)[C@@H](O)CC[C@]2(C)C3=C(CC[C@@H]12)CO[C@@H](C1=CCOC1=O)C3` [AULACOCARPINOLIDE], the outcome with HeLa, with KB, with Daoy and in the data set on WiDr was inactive. In addition, the IC50 in the data set with RAW264.7 turned out to be 44.6 µM. Also, the viability in data set [1] is > 80%.
Take `C[C@@H]1O[C@@H](O[C@H]2[C@H](O[C@H]3CC[C@]4(C)C5=C(CC[C@H]4C3(C)C)CO[C@H](C3=CCOC3=O)C5)O[C@H](CO)[C@@H](O)[C@@H]2O)[C@H](O)[C@H](O)[C@H]1O` [ALPINDENOSIDE A]: the result with HeLa, with KB, with Daoy and with WiDr was inactive. Moreover, the IC50 in the data set on RAW264.7 was determined as 34.2 µM. For the same compound, the ED50 in data set [2] is > 200 µg/mL. Besides, the viability in data set [1] is > 80%.
As for `C[C@@H]1O[C@@H](O[C@H]2[C@H](O[C@H]3CC[C@]4(C)[C@@H]5C[C@H](C6=CCOC6=O)OC(O)[C@@H]5CC[C@H]4C3(C)C)O[C@H](CO)[C@@H](O)[C@@H]2O)[C@H](O)[C@H](O)[C@H]1O` (stereo partly specified) [ALPINDENOSIDE C], the outcome with HeLa, with KB, in the data set on Daoy and with WiDr was inactive. For the same compound, the IC50 in the data set with RAW264.7 was found to be 38 µM. The ED50 in data set [2] is > 200 µg/mL. Besides, the viability in data set [1] was > 80%.
Regarding `C[C@@H]1O[C@@H](O[C@H]2[C@H](O[C@H]3CC[C@]4(C)C5=C(CC[C@H]4C3(C)C)CO[C@@H](C3=CCOC3=O)C5)O[C@H](CO)[C@@H](O)[C@@H]2O)[C@H](O)[C@H](O)[C@H]1O` [ALPINDENOSIDE B], the outcome with HeLa, in the data set with KB, in the data set with Daoy and in the data set with WiDr was inactive. Besides, the IC50 in the data set with RAW264.7 was 49.3 µM. Besides, in data set [2], the ED50 was > 200 µg/mL. In data set [1], the viability was > 80%.
Consider `C=C(C)[C@H]1C[C@@H]2[C@@H](CC[C@H]3C(C)(C)[C@@H](O[C@@H]4O[C@H](CO)[C@@H](O)[C@H](O)[C@H]4O[C@@H]4O[C@@H](C)[C@H](O)[C@@H](O)[C@H]4O)CC[C@]23C)[C@H]1O` [NORALPINDENOSIDE B], for which the outcome with HeLa, in the data set with KB, in the data set with Daoy and with WiDr was inactive. In addition, the concentration for half-maximal inhibition (IC50) in the data set on RAW264.7 was determined as 44.3 µM. The ED50 in data set [2] was > 200 µg/mL. Further, the viability in data set [1] was > 80%.
Consider `CC1(C)[C@@H](O)CC[C@]2(C)C3=C(CC[C@@H]12)CO[C@H](C1=CCOC1=O)C3`, for which the result with HeLa, with KB, with Daoy and in the data set on WiDr was inactive. Besides, the concentration for half-maximal inhibition (IC50) with RAW264.7 was found to be 12.2 µM. Further, in data set [1], the viability was > 80%.
`O=c1c(O)c(-c2ccc(O)c(O)c2)oc2cc(O)cc(O)c12` [QUERCETIN]: the half-maximal inhibitory concentration (IC50) with RAW264.7 stood at 9.6 µM. The ED50 in data set [2] came to 18 µM.
Regarding `O=c1c(O)c(-c2ccc(O)cc2O)oc2cc(O[C@@H]3O[C@H](CO)[C@@H](O)[C@H](O)[C@H]3O)cc(O)c12`, the result in the data set with HeLa, with KB, in the data set with Daoy and in the data set with WiDr was inactive. Also, in the data set on RAW264.7, the IC50 was 39.1 µM. Also, the ED50 in data set [2] was 22.2 µM. Further, in data set [1], the viability is > 80%.

The values are drawn from ChEMBL document CHEMBL1152398, “Labdane diterpenoid glycosides from Alpinia densespicata and their nitric oxide inhibitory activities in macrophages” (J Nat Prod, 2009).
